# Shown are actives, neighbours in structure and some others; about 2.9% of the full set was active somewhere.
# HTRA1 inh = inhibitors of human serine peptidase HTRA1 | 0.5% of 340,000 active | inhibition, % at 5.96 µM | recombinant HTRA1, FP-rhodamine activity-based probe, fluorescence polarization; in the data active = inhibition above about 36%
# PAD4 inh = PAD4 (human) enzyme inhibition | recombinant PAD4, RCA probe fluorescence polarization | inhibition, % at 6.36 µM | 0.41% of 330,000 active;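 active = percent inhibition above a cutoff equal to the mean of all tested compounds plus 3 SD, cut at about 15% in these data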
# PRMT1 inh = blocks human protein arginine methyltransferase 1; Q99873; recombinant PRMT1, activity-based probe fluorescence polarization; inhibition, % at 2.79 µM; 1.3% of 370,000 active;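 active = inhibition above about 21% made by adding two undisclosed values, limit read from the data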
# ABHD4 inh = ABHD4 (mouse) inhibition, primary FP screen; 0.54% of 370,000 active; purified mABHD4, FP-Rh probe fluorescence polarization; inhibition, % at 8.92 µM; Q8VD66; AID 720543;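 active = inhibition exceeding the mean over every tested compound plus 3 SD, cut at about 30% in these data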
#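 Test system: mABHD4 protein; Read-out basis: % inhibition; Incubation: 45 min + 60 min at 25 °C; Repeats: single replicate; Technique: fluorescence polarization with parallel and perpendicular emission, 525/598 nm; Compound: 8.92 µM, single dose; Benchmarks: full inhibition S159A mutant plus DMSO, zero as sample-well median.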
# TCR CD3 inh = blocks the human TCR-CD3 interaction; TAMRA-labeled TCR probe fluorescence, biochemical; 0.37% of 360,000 active; AID 651800; inhibition, % at 9.4 µM; in the data active = inhibition above about 19%;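 note: recombinant mutant TCR 2C K166C tagged with TAMRA read by polarization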
# SIAE inh = blocks human sialic acid acetylesterase. Q9HAT2. SIAE FP-Rh probe binding, fluorescence polarization. inhibition, % at 9.66 µM. 0.69% of 370,000 active. AID 1053197;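 active = inhibition above a cutoff: mean of compounds within the control limits plus 3 SD of those, cut at about 17% in these data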
# Target sequence (Q9HAT2 whole entry, looked up): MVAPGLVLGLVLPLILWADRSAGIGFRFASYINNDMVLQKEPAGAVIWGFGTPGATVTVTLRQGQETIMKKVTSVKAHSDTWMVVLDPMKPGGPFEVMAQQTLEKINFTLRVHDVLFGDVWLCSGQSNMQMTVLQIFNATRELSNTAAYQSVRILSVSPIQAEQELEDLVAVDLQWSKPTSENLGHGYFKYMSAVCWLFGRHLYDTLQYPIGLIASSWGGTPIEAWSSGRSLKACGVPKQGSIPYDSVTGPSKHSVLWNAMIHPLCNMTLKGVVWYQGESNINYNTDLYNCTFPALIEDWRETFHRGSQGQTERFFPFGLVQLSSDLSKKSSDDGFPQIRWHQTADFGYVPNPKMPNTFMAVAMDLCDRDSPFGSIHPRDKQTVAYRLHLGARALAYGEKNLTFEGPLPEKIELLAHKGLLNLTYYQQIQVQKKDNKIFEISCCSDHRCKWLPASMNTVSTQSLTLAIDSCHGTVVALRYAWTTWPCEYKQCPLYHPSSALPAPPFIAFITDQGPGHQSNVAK
# PAD4 FP conf = confirmation of human PAD4 inhibitors | shares compounds with PAD4 inh | 28% of 1,200 active | recombinant PAD4, RCA probe fluorescence polarization | inhibition, % at 6.36 µM;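 active = mean inhibition across replicates above the hit cutoff set by the earlier primary screen, cut at about 15% in these data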;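 note: inhibitors block active-site labeling by the probe so polarization falls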
# A number is an active result; 0 = inactive; - = no result given.
SMILES,HTRA1 inh,PAD4 inh,PRMT1 inh,ABHD4 inh,TCR CD3 inh,SIAE inh,PAD4 FP conf
COc1cccc(C2NC(=O)c3sc(=S)n(-c4ccccc4)c3N2)c1 (stereo not given),0,0,0,0,0,0,-
O=C(CCc1ccccc1)N[C@H]1[C@H](OC(=O)c2cnccn2)CCC[C@]12C(=O)N(Cc1ccccc1)c1ccccc12,-,-,0,0,-,0,-
NS(=O)(=O)c1ccccc1,0,0,0,0,0,0,-
O=c1cc(-c2ccccc2)[nH][nH]1,0,34.7,0,0,0,0,0
CCC(=O)N1CCc2cc(Br)c(S(=O)(=O)N3CCC(C(=O)NCCCOC(C)C)CC3)cc21,-,-,0,0,-,0,-
CC1=NN(c2ccccc2)C(=O)/C1=C/c1cccs1,0,34.9,0,0,0,0,0
O=C(O)c1ccc(S(=O)(=O)/N=C2\C=C(Nc3ccccc3F)C(=O)c3ccccc32)cc1,0,66.8,0,57.5,0,0,64.6
COc1ccc(C(=O)c2c(C(F)(F)F)oc3c2C(=O)c2ccccc2C3=O)cc1,0,30.3,-,-,-,-,22.1
COCCCNc1nc2ccccc2nc1NS(=O)(=O)c1cccs1,0,16.0,0,0,0,0,0
Cc1onc(-c2ccc(Cl)cc2)c1-c1ccn(S(=O)(=O)c2ccccc2Cl)n1,-,-,0,0,-,0,-
O=C(COC(=O)c1ccc([N+](=O)[O-])s1)Nc1ccccc1,0,33.4,0,0,0,0,0
CCN(Cc1cn(Cc2ccc(C)cc2)nn1)S(=O)(=O)c1ccccc1Br,-,-,0,0,-,0,-
COC(=O)[C@]1(Cc2ccccc2)NC=C(C(=O)c2ccccc2)[C@@H]1c1cccs1,-,-,0,0,0,0,-
Cc1cc(-c2nnc(SCC(=O)Nc3ccc(F)c(F)c3)n2N)n[nH]1,0,52.3,0,0,0,0,0
O=[N+]([O-])c1ccc(/C=N/N=C/c2ccc([N+](=O)[O-])o2)o1,0,-,0,0,0,0,-
Cc1ccc(COC(=O)c2nn(C)c(=O)c3ccccc23)cc1,0,25.3,0,0,0,0,0
Clc1ccc2c(N/N=C/c3ccccc3Br)ccnc2c1,0,0,0,0,0,0,-
CC(=O)Nc1ccc(NC2=C/C(=N/S(=O)(=O)c3cccs3)c3ccccc3C2=O)cc1,-,64.5,0,34.0,0,0,44.7
Cc1ccc(S(=O)(=O)N/N=C\c2cc3c(cc2Br)OCO3)cc1,0,0,0,0,0,0,-
Cc1ccc(C2=NN=C(NC(=O)CSc3nncn3C)SC2)cc1,0,67.1,93.8,0,0,0,61.6
CCCNC(=O)c1ccc2nc(-c3ccccc3)c(-c3ccccc3)nc2c1,0,0,0,0,0,0,-
COc1cccc(CNC(=O)Cn2c(-c3ccccc3)cc(C(C)=O)c2C)c1,-,-,0,0,-,0,-
CCOC(=O)[C@@]12CCCC3=C1N(CCC3)C(=O)[C@H]2CC(=O)NCc1cccs1,-,-,0,0,-,0,-
O=S1(=O)c2c(cccc2N2CCC[C@H]2CO)OCCCN1C1CC1,-,-,0,0,-,0,-
O=S(=O)(N[C@@H]1CCCC[C@@H]1N1CCOCC1)c1ccc(Cl)cc1,-,-,0,0,-,0,-
SMILES,HTRA1 inh,PAD4 inh,PRMT1 inh,ABHD4 inh,TCR CD3 inh,SIAE inh,PAD4 FP conf
COc1cccc(CNC(=O)CN2CCCc3ccccc32)c1,-,-,0,0,-,0,-
COc1ccc(-c2nc(C(=O)NCCCN3CCOCC3)cc3c2[nH]c2ccccc23)cc1OC,0,59.0,0,0,0,0,67.4
COC(=O)[C@]12C[C@H](CC(=O)N3CCOCC3)C(=O)N(Cc3ccc(Cl)cc3Cl)C1=C[C@H](C(C)(C)C)O[C@@H]2C,-,-,0,0,-,0,-
O=C(Nc1nc(=O)c2ccccc2s1)c1ccc(F)cc1,0,16.1,48.3,0,0,0,0
COC(=O)CCC(=O)OC1(C)C(=O)C=C2C=C(C3CC3)N(C3CC3)C=C2C1=O (stereo not given),0,25.4,0,0,0,0,0
CC1=NN(c2ccccc2)C(=O)/C1=C\c1ccc(Br)s1,0,16.4,0,0,0,0,0
O=c1cc(-c2ccc(Br)cc2)[nH][nH]1,0,56.5,0,0,0,0,0
Cc1cc2cc(CN3C(=O)c4ccccc4C3=O)ccc2n1C,0,15.6,0,0,0,0,0
O=C(O)CCN1C(=O)C2C3CC(C2C1=O)C1C(c2ccccc2)c2sc(=O)[nH]c2SC31 (stereo not given),0,16.9,0,0,0,0,0
CCOc1ccc(S(=O)(=O)Nc2cc(Sc3ncn[nH]3)c3oc(=O)sc3c2)cc1,-,18.5,-,-,-,-,0
CCOC(=O)C1CCN(CC(=O)N2CCc3ccccc32)CC1,0,37.9,0,0,0,0,0
O=c1cc(-c2ccc(F)cc2)[nH][nH]1,0,59.5,0,0,0,0,0
O=C(CCl)N(c1ccc(Cl)cc1)c1c[nH]c2ccccc12,0,16.6,0,0,0,0,33.8
COc1ccc(OC)c(C2NC(=O)c3sc(=S)n(-c4ccccc4)c3N2)c1 (stereo not given),0,22.2,0,0,0,0,35.2
Cc1nnc(SCC(=O)c2ccc(Cl)cc2)n(N)c1=O,0,25.8,37.3,0,0,0,0
CN(C)S(=O)(=O)c1cccc(NC(=O)COC(=O)c2ccc3ccccc3n2)c1,0,0,0,0,0,0,-
C[C@H](CCC(=O)N(c1ccccc1)c1ccccc1)CC1CCCCC1,-,-,0,0,-,0,-
COc1cc(NC(C)CCCN)c2ncccc2c1 (stereo not given),0,35.5,0,0,0,0,0
Cc1cccc(-c2nc(CS(=O)CC(=O)NC3CCCC3)c(C)o2)c1 (stereo not given),0,-,0,0,0,0,-
CC(=O)c1ccc(NC(=S)Nc2ccc(N3CCOCC3)cc2)cc1,0,19.6,0,0,0,0,0
CCCCn1c(=O)[nH]c2nc3cc(NC(C)=O)ccc3nc2c1=O,0,0,0,0,0,0,-
O=C(c1ccc([N+](=O)[O-])cc1)N1CCCC1,0,0,0,0,0,0,-
Clc1cccc(N/N=C/c2ccc(N3CCOCC3)cc2)c1,0,0,0,0,0,0,-
Cc1ccccc1NC1=C/C(=N\S(=O)(=O)c2cccs2)c2ccccc2C1=O,0,70.0,0,0,0,0,53.4
O=C(NCCCNC(=O)c1ccccc1F)c1ccco1,0,36.6,0,0,0,0,0
O=C1N2Cc3ccccc3C2CS(=O)(=O)N1Cc1ccccc1 (stereo not given),-,-,0,0,-,0,-
CCCCN1C(=O)Nc2ccccc2S1=O (stereo not given),0,15.8,0,0,0,0,0
CCOC(=O)c1c(CSC(=N)N)n(C)c2cc(Br)c(OC(C)=O)cc12,0,38.2,0,0,0,0,44.0
Nc1ccccc1C(=O)NC1CCCNC1=O (stereo not given),-,28.8,0,0,0,0,0

# Screens as filed in PubChem.
